Experiments:
Caco-2 monolayers = assay: Caco-2 monolayer permeability; type: in vitro ADME; settings: Hank's balanced salt solution, 25 mM HEPES pH 7.4, 37°C
Summary of the method: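 Caco-2 cells were grown in DMEM with 10% foetal bovine serum, 2mM L-glutamine and 1% non-essential amino acids, at 37°C, 95% humidity and 5% CO2, on Transwell polycarbonate inserts. Transport was run in air at 37°C and 95% humidity, in HBSS with 25mM HEPES (pH 7.4). Values are means ± sd of 5 monolayers, or n = 3 for co-incubation experiments.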

P450 = settings: cited from earlier work

SMILES	diffusion across the Caco-2 monolayers (Caco-2 monolayers)	P450-mediated metabolism (P450; in the absence of alkylamide 3)	effect on P450-mediated metabolism of alkylamide 1 (P450; alkylamide 3 present together with 1)
O=C(/C=C/c1ccc(O)c(O)c1)O[C@@H](C(=O)O)[C@@H](OC(=O)/C=C/c1ccc(O)c(O)c1)C(=O)O [cichoric acid]	non-diffusing	–	–
C/C=C\C=C/CC/C=C/C=C/C(=O)NCC(C)C [compound 1, (2E,4E,8Z,10Z)-N-isobutyldodeca-2,4,8,10-tetraenamide]	–	rapid metabolism	–
C#CC#CCCCC/C=C/C(=O)NCC(C)C [compound 3, (2E)-N-isobutylundeca-2-ene-8,10-diynamide]	rapidly diffuse	–	prevented the rapid metabolism of 1
